Apaf-1 act – activators of human Apaf-1 apoptosome, primary screen, biochemical, DEVD-Rh110 fluorescence, uHTS | Apoptotic protease-activating factor 1 (Homo sapiens), O14727 | Apaf-1 apoptosome caspase-3 activation; stronger effect = lower value | activity change, negative = activation, % at 20 µM | 330,000 compounds, 0.31% hits;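 active means activity change at or below -40% at 20 µM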
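Material: reconstituted apoptosome of Apaf-1, cytochrome c, caspase-9, procaspase-3; times: 30 min preincubation, 50 min reaction, room temperature; measured by: fluorescence, 540 nm emission, 480 nm excitation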
Rh110 interf act – Rh110 fluorescence interference by putative Apaf-1 activators, confirmation, artefact control for Apaf-1 activator project, biochemical, 20 µM. shares compounds with Apaf-1 act. quenched caspase reaction, Ex480/Em540. fluorescence interference (activity change), % at 20 µM, hits read low. 980 tested, under 10 active. AID 504616, 2011;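 active means mean activity change at or below -40% when tested at 20 µM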
Apaf-1 act conf2 – Apaf-1 activators, single-dose retest, confirmation, biochemical, fluorescence, DEVD-Rh110, 20 µM; shares compounds with Apaf-1 act; reconstituted apoptosome caspase-3 activity; stronger effect = lower value; activity change, negative = activation, % at 20 µM; 980 compounds, 5% hits; AID 504617, 2011;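 active means mean activity change at or below -40%, meaning activation of 40% or more, at 20 µM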
Of the large screens only hits and unclear results are named; the others gave an inactive call (follow-up assays come after a bar, where shown). A selection follows.

CC(=O)[C@H]1CC[C@H]2[C@@H]3CCC4=CC(=O)CC[C@]4(C)[C@H]3CC[C@]12C	none
COc1ccccc1N1CCN(C(=O)c2cc(C(C)(C)C)oc2C)CC1	Apaf-1 act -380 | Rh110 interf act inactive | Apaf-1 act conf2 inactive
CC(=O)C(C(C)=O)C1(O)C(=O)c2ccccc2C1=O	none
O=C(CSc1cn[nH]n1)Nc1nc2ccccc2s1	Apaf-1 act -285 | Rh110 interf act inactive | Apaf-1 act conf2 inactive
CCN1CCN(c2ccc(NC(=O)c3cc4ccccc4cc3OC)cc2C)CC1	none
COc1ccc(CCNC(=O)COC(=O)c2cccs2)cc1OC	Apaf-1 act -163 | Rh110 interf act inactive | Apaf-1 act conf2 inactive
O=C(O)CCCN1C(=O)/C(=C/c2ccc(-c3nc4ccccc4s3)o2)SC1=S	Apaf-1 act -406 | Rh110 interf act inactive | Apaf-1 act conf2 inactive
CCOC(=O)c1cnn(-c2c(Cc3ccccc3)c(C)nc3c(-c4ccccc4)c(C)nn23)c1N	none
CN1CCN(CCc2nc3cc(NC(=O)COc4ccccc4)ccc3n2C)CC1	none
CCOC(=O)N1CCN(S(=O)(=O)N2CCCC(C(=O)NCCCN3CCCCC3CC)C2)CC1 (stereo unspecified)	Apaf-1 act -61 | Rh110 interf act inactive | Apaf-1 act conf2 inactive
COc1ccc(CC(=O)Nc2ccc(-c3nc4cc(C)ccc4o3)c(O)c2)cc1OC	none
CC1=NN(c2ccc(C(=O)O)cc2)C(=O)/C1=C/c1ccc(-c2ccccc2F)o1	none
O=C(OCC(=O)N1CCN(S(=O)(=O)c2ccccc2)CC1)c1ccc([N+](=O)[O-])o1	none
Nc1ccc(C(=O)O)c(O)c1	none
CC(=O)N(/N=C1\Sc2ccccc2C1=O)c1ccccc1C	none
CC(C)c1ccc2[nH]c(O)c(N=NC(=O)c3ccc(CSc4nncn4C)cc3)c2c1	Apaf-1 act -74 | Rh110 interf act inactive | Apaf-1 act conf2 inactive
c1ccc(-c2sc3ccccc3c2-c2ccc(OCCN3CCCC3)cc2)cc1	none
Cc1ccccc1NC(=O)C1CC(Cl)=CCC1C(=O)O (stereo unspecified)	Apaf-1 act -110.5 | Rh110 interf act inactive | Apaf-1 act conf2 inactive
COc1ccc(-c2sc3cc4c(cc3c2-c2ccc(OCCN3CCCCC3)cc2)OCO4)cc1	none
O=C1NC2=C(CCc3ccccc32)C(c2ccc(Br)cc2)N1 (stereo unspecified)	none
CN(C)CCOc1ccc(-c2c(-c3ccccc3)sc3ccccc23)cc1	none
O=C(Nc1ccncc1)c1cc(-c2cccc(Br)c2)nc2ccccc12	none
CC(=O)Nc1ccc(S(=O)(=O)Nc2nc3ccccc3nc2Nc2ccc(C(=O)O)c(O)c2)cc1	none
COc1ccccc1NC(=O)Nc1ccc(C(=O)N2CCCCC2)cc1	Apaf-1 act -80 | Rh110 interf act inactive | Apaf-1 act conf2 inactive
CC1=NN(c2ccccc2)C(=O)/C1=C\c1ccc(Br)s1	none
NC(N)=Nc1cc2ccccc2c2ccccc12	none
c1cc2c3c(cccc3c1)C(N1CCCCC1)=N2	none
CCCCC(=Nc1ccc(N)cc1)C1=C(O)C(C(=O)OC)C(C)(C)CC1=O (stereo unspecified)	none
COC(CNC(=O)c1ccc2c3c(onc13)-c1ccccc1C2=O)OC	none
c1ccc([C@H]2CNCCN2CCc2cccc3ccccc23)cc1	none
COc1ccc2c(c1)c1ccc3c(c1n2C)C(=O)C=CC3=O	none
Cc1cc(C)cc(NC(=O)C2C3C=CC4(O3)C2C(=O)N(CCCN2CCCCC2)C4C(=O)NC2CCCCC2)c1 (stereo unspecified)	Apaf-1 act -324.6 | Rh110 interf act inactive | Apaf-1 act conf2 inactive
CN1CCN(c2ccc(S(=O)(=O)N3CCCCC3)cc2NC(=O)/C=C/c2ccc(Cl)c([N+](=O)[O-])c2)CC1	none
CCN(C(=O)c1coc(=O)c(Br)c1)c1ccc2c(c1)OCO2	none
CCC(C)c1ccccc1NC(=O)COC(=O)c1ccc2[nH]c3c(c2c1)CCCC3 (stereo unspecified)	Apaf-1 act -169.7 | Rh110 interf act inactive | Apaf-1 act conf2 inactive
O=C(c1ccccc1)c1ccc2c(c1)OCCOCCOCCOCCO2	Apaf-1 act -208 | Rh110 interf act inactive | Apaf-1 act conf2 inactive
O=C(O)CC(C(=O)O)N1C(=O)/C(=C/C=C/c2ccco2)SC1=S (stereo unspecified)	none
Cc1cccc(NC(=O)CN(C)S(=O)(=O)c2cccc3cccnc23)c1C	Apaf-1 act -164 | Rh110 interf act inactive | Apaf-1 act conf2 inactive
CCC(C)n1c(NC(=O)c2ccccc2)c(C#N)c2nc3ccccc3nc21 (stereo unspecified)	none

Screening data from PubChem BioAssay.
